Columns and labels:
[1] = Neurotoxicity in ip dosed C57B/6 mouse after 30 mins by rotarod test; assay type: toxicity, organism-based; conditions: in vivo
In short: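 Minimal neurotoxicity in mice was scored on the rotarod, 30 min after i.p. administration. TD50 was reported in mg/kg with a range in parentheses.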

Mus musculus [2] = experiment: Anticonvulsant activity in ip dosed C57B/6 mouse assessed as inhibition of maximal electroshock-induced seizures; assay type: functional; conditions: C57B/6, ip
Mus musculus [3] = organism: Mus musculus; experiment: Protective index, ratio of TD50 for C57B/6 mouse by rotarod test to ED50 for C57BL/6 mouse by MES test; assay type: functional
Mus musculus [4] = experiment: Anticonvulsant activity in C57B/6 mouse assessed as inhibition of pentylenetetrazole-induced clonic seizures at 50 mg/kg, ip after 0.5 hrs relative to control; assay type: functional; design: scale not given: the % may be the effect or the level left; conditions: dose 100 mg/kg; route intraperitoneal; in the assay text read “100 mg/kg” for “50 mg/kg”
In short: (§1)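 Seizures in mice were induced by pentylenetetrazole 85 mg/kg in saline, s.c., 30 min after i.p. test agent. Animals were caged singly and watched for 30 min. Clonic and tonic seizures and deaths were counted.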

Mus musculus [5] = experiment: Anticonvulsant activity in C57B/6 mouse assessed as inhibition of pentylenetetrazole-induced tonic seizures at 50 mg/kg, ip after 0.5 hrs relative to control; assay type: functional; design: scale not given: the % may be the effect or the level left; conditions: route intraperitoneal; in short: as §1
Mus musculus [6] = experiment: Anticonvulsant activity in C57B/6 mouse assessed as inhibition of isoniazid-induced clonic seizures at 50 mg/kg, ip after 0.5 hrs relative to control; assay type: functional; design: scale not given: the % may be the effect or the level left; conditions: route intraperitoneal
In short: (§2)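 Isoniazid-induced seizure model in mice. Isoniazid 250 mg/kg was given 30 min after i.p. test agent. Clonic seizures, tonic seizures and lethality were counted. Treated groups were compared with the control group.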

Mus musculus [7] = experiment: Anticonvulsant activity in C57B/6 mouse assessed as inhibition of isoniazid-induced tonic seizures at 50 mg/kg, ip after 0.5 hrs relative to control; assay type: functional; design: scale not given: the % may be the effect or the level left; conditions: route intraperitoneal; in short: as §2
Mus musculus [8] = experiment: Toxicity in isoniazid-induced seizure C57B/6 mouse model assessed as lethality at 50 mg/kg, ip after 0.5 hrs relative to control; assay type: organism-based; design: dose 50 mg/kg, route intraperitoneal; conditions: in vivo
In short: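 Mice received the test agent i.p., then isoniazid 250 mg/kg 30 min later. Clonic seizures, tonic seizures and lethality were recorded, and treated groups were compared with a control group.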

Mus musculus [9] = experiment: Anticonvulsant activity in C57B/6 mouse assessed as inhibition of strychnine-induced clonic seizures at 50 mg/kg, ip after 0.5 hrs relative to control; assay type: functional; design: scale not given: the % may be the effect or the level left; conditions: route intraperitoneal
In short: (§3)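 Strychnine chlorhydrate in saline (1.2 mg/kg) was injected s.c. into mice 30 min after i.p. test agent. Animals were caged singly and observed for 30 min. Seizure onset time, clonic and tonic seizure counts and lethality were recorded. Controls received vehicle only.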

Mus musculus [10] = experiment: Anticonvulsant activity in C57B/6 mouse assessed as inhibition of strychnine-induced tonic seizures at 50 mg/kg, ip after 0.5 hrs relative to control; assay type: functional; design: scale not given: the % may be the effect or the level left; conditions: route intraperitoneal; in short: as §3
Mus musculus [11] = experiment: Toxicity in strychnine-induced seizure C57B/6 mouse model assessed as lethality at 50 mg/kg, ip after 0.5 hrs relative to control; assay type: organism-based; design: dose 50 mg/kg, route intraperitoneal; conditions: in vivo
In short: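 Test agent given i.p.; controls received vehicle only. After 30 min, strychnine chlorhydrate 1.2 mg/kg in saline was injected s.c. Mice were caged individually and observed 30 min, recording seizure onset time, clonic and tonic seizure numbers and lethality.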

| SMILES | TD50 at 0.5 h [1] | further results |
| --- | --- | --- |
| CN(Cc1ccc(F)cc1)c1ccc2c(c1)OCC(=O)N2C | > 300 mg/kg | – |
| O=C1COc2cc(NCc3ccc4c(c3)OCO4)ccc2N1 | > 300 mg/kg | ED50 (Mus musculus [2]): 63.4 mg/kg; Ratio (Mus musculus [3]): >4.7 |
| O=C1COc2cc(NCc3ccccc3Cl)ccc2N1 | > 300 mg/kg | – |
| O=C1COc2cc(NCc3ccc(F)cc3)ccc2N1 | 228 mg/kg | – |
| O=C1COc2cc(NCc3ccc(Br)cc3)ccc2N1 | > 300 mg/kg | – |
| NC(=O)N1c2ccccc2C=Cc2ccccc21 [CARBAMAZEPINE] | 74.4 mg/kg | ED50 (Mus musculus [2]): 9.2 mg/kg; Activity (Mus musculus [4]): 100%; Activity (Mus musculus [5]): 20%; Activity (Mus musculus [6]): 10%; Activity (Mus musculus [7]): 10%; Activity (Mus musculus [8]): 0%; Activity (Mus musculus [9]): 40%; Activity (Mus musculus [10]): 30%; Activity (Mus musculus [11]): 0% |
| O=C1COc2cc(NCc3ccccc3F)ccc2N1 | 183 mg/kg | – |
| O=C1COc2cc(NCc3cccc(F)c3)ccc2N1 | 228 mg/kg | – |
| CCOc1ccc(CNc2ccc3c(c2)OCC(=O)N3)cc1 | > 300 mg/kg | – |
| O=C1COc2cc(NCc3ccccc3)ccc2N1 | 182 mg/kg | – |
| O=C1COc2cc(NCc3ccc(Cl)cc3)ccc2N1 | > 300 mg/kg | – |
| Cc1ccc(CNc2ccc3c(c2)OCC(=O)N3)cc1 | > 300 mg/kg | – |
| O=C1COc2ccccc2N1 | > 300 mg/kg | ED50 (Mus musculus [2]): 300 mg/kg |

Source: ChEMBL document CHEMBL1156692, “Synthesis of novel 7-benzylamino-2H-1,4-benzoxazin-3(4H)-ones as anticonvulsant agents” (Eur J Med Chem, 2008)
